In ChEMBL document CHEMBL1764980, “Synthesis and biological evaluation of orally active prodrugs of indomethacin” (J Med Chem, 2011):

Experiments:
[1] = Aqueous solubility of the compound in 0.2 M phosphate buffer at pH 7.4 after 4 hrs by HPLC analysis; type: physicochemical
Method in brief: (§1)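 5 mg compound in 10 mL buffer, shaken at 400 rpm for 4 h at 40 °C. Then passed through a 0.20 μm membrane filter. Filtrate quantified by HPLC at 254 nm for both solubility and hydrolysis to parent. Detection limits estimated by HPLC.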

[2] = Chemical stability of the compound at 0.1 M citric acid buffer assessed as hydrolysis to parent compound at pH 3 after 4 hrs by HPLC analysis; type: physicochemical; conditions: pH 3, 4 h; method in brief: as §1
[3] = Aqueous solubility of the compound in 0.1 M boric acid buffer at pH 9 after 4 hrs by HPLC analysis; type: physicochemical; method in brief: as §1
[4] = test system: Rattus norvegicus; assay: Gastrointestinal toxicity in Wistar rat assessed as ulcerogenic index at 100 mg/kg, po administered as single dose; type: organism-based; parameters: dose 100 mg/kg, route oral; conditions: in vivo
Method in brief: (§2)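 Male Wistar rats (150-200 g), n = 6 per group, fasted 18 h with water available. Single oral dose of 100 mg/kg. Killed under ether 6 h after dosing; stomach opened along the greater curvature, washed and examined. Lesion lengths measured by Vernier caliper and graded I (<1 mm), II (1-3 mm) or III (>3 mm). UI = 1×(I) + 2×(II) + 3×(III), averaged over six animals.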

[5] = Aqueous solubility of the compound in 0.1 M citric acid buffer at pH 3 after 4 hrs by HPLC analysis; type: physicochemical; method in brief: as §1
[6] = Metabolic stability in rat plasma assessed as compound remaining at 5 mM after 60 mins by HPLC analysis; type: ADME, cell-free; conditions: read-out: Stability
[7] = Metabolic stability in rat liver microsomes assessed as compound remaining at 5 mM after 30 mins by HPLC analysis; type: ADME, Microsome; conditions: read-out: Stability
[8] = Aqueous solubility of the compound in 0.2 M hydrochloric acid buffer at pH 1 after 4 hrs by HPLC analysis; type: physicochemical; method in brief: as §1
[9] = Aqueous solubility of the compound in 0.1 M phosphate buffer at pH 5.2 after 4 hrs by HPLC analysis; type: physicochemical; method in brief: as §1
[10] = Chemical stability of the compound at 0.1 M boric acid buffer assessed as hydrolysis to parent compound at pH 9 after 4 hrs by HPLC analysis; type: physicochemical; conditions: pH 9, 4 h; method in brief: as §1
[11] = Partition coefficient, log P of the compound in 1-octanol-citric acid buffer at pH 3 by HPLC analysis; type: physicochemical
Method in brief: (§3)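 Shake-flask method at 25 °C. 1-octanol and aqueous buffer (0.2 M phosphate pH 7.4 or 0.1 M citric acid pH 3.0) pre-saturated with each other for 24 h. Compound shaken in 5 mL each phase for 60 min at 400 rpm, then centrifuged at 3500 rpm for 5 min. Both phases quantified by HPLC at 254 nm. log P = log(octanol/water concentration). Run in triplicate.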

[12] = Chemical stability of the compound at 0.2 M phosphate buffer assessed as hydrolysis to parent compound at pH 7.4 after 4 hrs by HPLC analysis; type: physicochemical; conditions: pH 7.4, 4 h; method in brief: as §1
[13] = test system: Rattus norvegicus; assay: Gastrointestinal toxicity in Wistar rat assessed as appearance ulcer area of <1 mm diameter at 100 mg/kg, po administered as single dose after 6 hrs by Vernier caliper; type: organism-based; parameters: dose 100 mg/kg, route oral; conditions: in vivo; method in brief: as §2
[14] = Metabolic stability in rat liver microsomes assessed as compound remaining at 5 mM after 60 mins by HPLC analysis; type: ADME, Microsome; conditions: read-out: Stability
[15] = Chemical stability of the compound at 0.1 M phosphate buffer assessed as hydrolysis to parent compound at pH 5.2 after 4 hrs by HPLC analysis; type: physicochemical; conditions: pH 5.2, 4 h; method in brief: as §1
[16] = test system: Rattus norvegicus; assay: Antiinflammatory activity in Wistar rat assessed as inhibition of carrageenan-induced paw edema at 100 mg/kg, po administered 1 hr before carrageenan challenge measured after 3 hrs by plethysmograph relative to control; type: functional
Method in brief: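 Male Wistar rats (150-200 g). Carrageenan 1% (0.1 mL) injected subplantar into left paw under light ether anaesthesia; test compound 100 mg/kg po given 1 h before. Paw volume read by plethysmograph 3 h after carrageenan. % inhibition = (carrageenan − test)/(carrageenan − normal) × 100. Groups: normal control, carrageenan, carrageenan plus treatment.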

[17] = Chemical stability of the compound at 0.2 M hydrochloric acid buffer assessed as hydrolysis to parent compound at pH 1 after 4 hrs by HPLC analysis; type: physicochemical; conditions: pH 1, 4 h; method in brief: as §1
[18] = Partition coefficient, log P of the compound in n-octanol-phosphate buffer at pH 7.4 by HPLC analysis; type: physicochemical; method in brief: as §3
[19] = test system: Rattus norvegicus; assay: Gastrointestinal toxicity in Wistar rat assessed as appearance ulcer area of >3 mm diameter at 100 mg/kg, po administered as single dose after 6 hrs by Vernier caliper; type: organism-based; parameters: dose 100 mg/kg, route oral; conditions: in vivo; method in brief: as §2
[20] = test system: Rattus norvegicus; assay: Gastrointestinal toxicity in Wistar rat assessed as appearance ulcer area of 1 to 3 mm diameter at 100 mg/kg, po administered as single dose after 6 hrs by Vernier caliper; type: organism-based; parameters: dose 100 mg/kg, route oral; conditions: in vivo; method in brief: as §2

Row | SMILES | solubility at 4 h [1] | Stability [2] | solubility at 4 h [3] | solubility at 4 h [5] | remaining at 1 h [6] | remaining at 0.5 h [7] | solubility at 4 h [8] | solubility at 4 h [9] | Stability [10] | logD [11] | Stability [12] | remaining at 1 h [14] | Stability [15] | Stability [17] | logD [18] | UI [4] | Activity [13] | inhibition in vivo at 100 mg/kg [16] | Activity [19] | Activity [20]
1 | COc1ccc2c(c1)c(CC(=O)OCc1oc(=O)oc1C)c(C)n2C(=O)c1ccc(Cl)cc1 | < 0.0638 µg/mL | 0.0134 µg/mL | < 0.0638 µg/mL | < 0.0638 µg/mL |  |  | < 0.0638 µg/mL | < 0.0638 µg/mL | 0.5106 µg/mL | 4.5 | 0.0101 µg/mL |  | 0.0244 µg/mL | 0.0191 µg/mL | 2.9 | 0 |  | 12.1% |  | 
2 | COc1ccc2c(c1)c(CC(=O)O)c(C)n2C(=O)c1ccc(Cl)cc1 [INDOMETHACIN] |  |  |  |  | 97.1% | 90.3% |  |  |  | 4.2 |  | 80.2% |  |  |  | 47 | 90.2% | 48.4% | 4.9% | 4.9%

More lines, main results first:

Row | solubility at 4 h [1] | Stability [2] | solubility at 4 h [3] | solubility at 4 h [5] | remaining at 1 h [6] | remaining at 0.5 h [7] | solubility at 4 h [8] | solubility at 4 h [9] | Stability [10] | logD [11] | Stability [12] | remaining at 1 h [14] | Stability [15] | Stability [17] | logD [18] | SMILES | UI [4] | Activity [13] | inhibition in vivo at 100 mg/kg [16] | Activity [19] | Activity [20]
3 | < 0.084 µg/mL | 0.0075 µg/mL | < 0.084 µg/mL | < 0.084 µg/mL | 0% | 0% | < 0.084 µg/mL | < 0.084 µg/mL | 2.187 µg/mL | 4.6 | 0.294 µg/mL | 0% | 0.1525 µg/mL | 0.021 µg/mL | 4.7 | COc1ccc2c(c1)c(CC(=O)OCOC(=O)C(C)(C)C)c(C)n2C(=O)c1ccc(Cl)cc1 | 19 | 100% | 48.4% |  | 
4 | < 0.119 µg/mL | 0.00539 µg/mL | < 0.119 µg/mL | < 0.119 µg/mL |  |  | < 0.119 µg/mL | < 0.119 µg/mL | 0.2461 µg/mL | 5.1 | 0.01332 µg/mL |  | 0.01379 µg/mL | 0.01 µg/mL | 5 | COc1ccc2c(c1)c(CC(=O)OCOC(=O)OC(C)C)c(C)n2C(=O)c1ccc(Cl)cc1 | 62 | 86.3% | 45.2% | 7.8% | 5.9%
5 | < 0.111 µg/mL | 0.0092 µg/mL | < 0.111 µg/mL | < 0.111 µg/mL | 0% | 1.14% | < 0.111 µg/mL | < 0.111 µg/mL | 0.369 µg/mL | 4.2 | 0.0093 µg/mL | 0% | 0.0197 µg/mL | 0.0103 µg/mL | 3.5 | COc1ccc2c(c1)c(CC(=O)OCCOC(C)=O)c(C)n2C(=O)c1ccc(Cl)cc1 | 0 |  | 44.4% |  | 
